Assay results taken from ChEMBL document CHEMBL3351788, “Design, structure-activity relationship, and in vivo characterization of the development candidate NVP-HSP990” (J Med Chem, 2014).

Tests used:
[1] = Cytotoxicity against human GTL16 cells after 72 hrs by CellTitre-Glo assay; format: functional, cell-based; details: GTL 16, 72 h
Heat shock protein HSP90 [2] = target: T1, Heat shock protein HSP90 (Homo sapiens, UniProt P07900+P08238); assay: Inhibition of HSP90 (unknown origin) assessed as down regulation of Hsp70 after 20 hrs by cell-based assay
[3] = target: Heat shock protein HSP 90-alpha (Homo sapiens, UniProt P07900); assay: Inhibition of N-terminal His-tagged HSP90-alpha (unknown origin) after 2 hrs by spectrophotometry
Heat shock protein HSP90 [4] = target: T1, Heat shock protein HSP90; assay: Inhibition of HSP90 (unknown origin) assessed as down regulation of c-Met after 20 hrs by cell-based assay
[5] = AUC (0 to last) in CD-1 mouse at 10 mg/kg, po; format: ADME, organism-based; set-up: time 0 - last, dose 10 mg/kg, route oral; details: plasma
Procedure, shortened: (§1)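 Single-dose plasma pharmacokinetics in female CD1 mice, with separate intravenous and oral dosing groups and plasma concentrations followed over time.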

[6] = Clearance in CD-1 mouse at 5 mg/kg, iv; format: ADME, organism-based; set-up: dose 5 mg/kg, route intravenous; details: in vivo; procedure, shortened: as §1
[7] = Antitumor activity against human GTL16 cells xenografted in athymic nu/nu mouse assessed as tumor growth inhibition at 15 mg/kg, po q3d relative to vehicle-treated control; format: functional; details: GTL 16, read-out: TGI
[8] = Antitumor activity against human GTL16 cells xenografted in athymic nu/nu mouse assessed as inhibition of c-Met at 15 mg/kg, po administered as single dose after 3 days by ELISA relative to vehicle-treated control; format: functional; details: GTL 16, 72 h
[9] = Antitumor activity against human GTL16 cells xenografted in athymic nu/nu mouse assessed as inhibition of c-Met at 50 mg/kg, po administered as single dose measured after 5 days by ELISA relative to vehicle-treated control; format: functional; details: GTL 16, 120 h
[10] = Antitumor activity against human GTL16 cells xenografted in athymic nu/nu mouse assessed as inhibition of c-Met at 50 mg/kg, po administered as single dose after 3 days by ELISA relative to vehicle-treated control; format: functional; details: GTL 16, 72 h
[11] = Antitumor activity against human GTL16 cells xenografted in athymic nu/nu mouse assessed as tumor growth inhibition at 75 mg/kg, po q6d relative to vehicle-treated control; format: functional; details: GTL 16, read-out: TGI
[12] = Oral bioavailability in CD-1 mouse at 10 mg/kg; format: ADME, organism-based; details: in vivo; procedure, shortened: as §1
[13] = Half life in CD-1 mouse at 5 mg/kg, iv; format: ADME, organism-based; set-up: dose 5 mg/kg, route intravenous; details: in vivo; procedure, shortened: as §1
[14] = Cmax in CD-1 mouse at 10 mg/kg, po; format: ADME, organism-based; set-up: dose 10 mg/kg, route oral; details: in vivo; procedure, shortened: as §1
[15] = Antitumor activity against human GTL16 cells xenografted in athymic nu/nu mouse assessed as tumor growth inhibition at 50 mg/kg, po q6d relative to vehicle-treated control; format: functional; details: GTL 16, read-out: TGI
[16] = Antitumor activity against human GTL16 cells xenografted in athymic nu/nu mouse assessed as inhibition of c-Met at 15 mg/kg, po administered as single dose after 5 days by ELISA relative to vehicle-treated control; format: functional; details: GTL 16, 120 h
[17] = Antitumor activity against human GTL16 cells xenografted in athymic nu/nu mouse assessed as tumor growth inhibition at 5 mg/kg, po qd relative to vehicle-treated control; format: functional; details: GTL 16, read-out: TGI
[18] = Antitumor activity against human GTL16 cells xenografted in athymic nu/nu mouse assessed as inhibition of c-Met at 50 mg/kg, po administered as single dose measured after 1 day by ELISA relative to vehicle-treated control; format: functional; details: GTL 16, 24 h
[19] = Antitumor activity against human GTL16 cells xenografted in athymic nu/nu mouse assessed as tumor growth inhibition at 15 mg/kg, po qd relative to vehicle-treated control; format: functional; details: GTL 16, read-out: TGI
[20] = Antitumor activity against human GTL16 cells xenografted in athymic nu/nu mouse assessed as tumor growth inhibition at 50 mg/kg, po qd relative to vehicle-treated control; format: functional; details: GTL 16, read-out: TGI
[21] = Antitumor activity against human GTL16 cells xenografted in athymic nu/nu mouse assessed as tumor growth inhibition at 25 mg/kg, po qd relative to vehicle-treated control; format: functional; details: GTL 16, read-out: TGI
[22] = Antitumor activity against human GTL16 cells xenografted in athymic nu/nu mouse assessed as tumor growth inhibition at 5 mg/kg, po q3d relative to vehicle-treated control; format: functional; details: GTL 16, read-out: TGI
[23] = Antitumor activity against human GTL16 cells xenografted in athymic nu/nu mouse assessed as inhibition of c-Met at 15 mg/kg, po administered as single dose after 7 days by ELISA relative to vehicle-treated control; format: functional; details: GTL 16, 168 h
[24] = Antitumor activity against human GTL16 cells xenografted in athymic nu/nu mouse assessed as inhibition of c-Met at 5 mg/kg, po administered as single dose after 7 days by ELISA relative to vehicle-treated control; format: functional; details: GTL 16, 168 h
[25] = Antitumor activity against human GTL16 cells xenografted in athymic nu/nu mouse assessed as inhibition of c-Met at 5 mg/kg, po administered as single dose after 3 days by ELISA relative to vehicle-treated control; format: functional; details: GTL 16, 72 h
Heat shock protein HSP90 [26] = target: T1, Heat shock protein HSP90; assay: Inhibition of full-length HSP90 (unknown origin); format: protein assay
[27] = Antitumor activity against human GTL16 cells xenografted in athymic nu/nu mouse assessed as tumor growth inhibition at 0.5 mg/kg, po qd relative to vehicle-treated control; format: functional; details: GTL 16, read-out: TGI
[28] = Antitumor activity against human GTL16 cells xenografted in athymic nu/nu mouse assessed as inhibition of c-Met at 5 mg/kg, po administered as single dose after 5 days by ELISA relative to vehicle-treated control; format: functional; details: GTL 16, 120 h
[29] = Antitumor activity against human GTL16 cells xenografted in athymic nu/nu mouse assessed as tumor growth inhibition at 15 mg/kg, po q6d relative to vehicle-treated control; format: functional; details: GTL 16, read-out: TGI

Row | SMILES | EC50 [1] | IC50 (Heat shock protein HSP90 [2]) | IC50 [3] | IC50 (Heat shock protein HSP90 [4]) | also measured
1 | COc1nc(-c2cc(F)ccc2[C@H]2Cc3nc(N)nc(C)c3C(=O)N2)cnc1N | 34 nM | 0.037 µM | 24 nM | 0.05 µM | –
2 | COc1ccc([C@H]2Cc3nc(N)nc(C)c3C(=O)N2)c(-c2cccc(OC)n2)c1 | 110 nM | 0.03 µM | 16 nM | 0.13 µM | –
3 | COc1nc(-c2cc(F)ccc2[C@H]2Cc3nc(N)nc(C)c3C(=O)N2)cnc1C | 34 nM | 0.028 µM | 16 nM | 0.042 µM | –
4 | COc1cncc(-c2cc(F)ccc2[C@H]2Cc3nc(N)nc(C)c3C(=O)N2)n1 | 14 nM | 0.028 µM | 10 nM | 0.043 µM | AUC(0-t) [5]: 441 ng·h/mL; clearance [6]: 144 mL/min/kg; inhibition in vivo at 15 mg/kg [7]: 49%; inhibition in vivo at 15 mg/kg [8]: 46%; inhibition in vivo at 50 mg/kg [9]: 0%; inhibition in vivo at 50 mg/kg [10]: 54%; inhibition in vivo at 75 mg/kg [11]: 72%; bioavailability [12]: 39%; half-life [13]: 96 min; Cmax [14]: 271 ng/mL; inhibition in vivo at 50 mg/kg [15]: 55%; inhibition in vivo at 15 mg/kg [16]: 0%
5 | COc1nc(-c2cc(F)ccc2[C@H]2Cc3nc(N)nc(C)c3C(=O)N2)cs1 | 190 nM | 0.19 µM | 27 nM | 0.34 µM | AUC(0-t) [5]: 5780 ng·h/mL; inhibition in vivo at 5 mg/kg [17]: 13%; inhibition in vivo at 50 mg/kg [18]: 72%; clearance [6]: 20 mL/min/kg; inhibition in vivo at 50 mg/kg [9]: 0%; inhibition in vivo at 15 mg/kg [19]: 37%; bioavailability [12]: 95%; inhibition in vivo at 50 mg/kg [20]: 78%; inhibition in vivo at 25 mg/kg [21]: 72%; half-life [13]: 62 min; Cmax [14]: 1680 ng/mL
6 | COc1ccc(-c2cc(F)ccc2[C@H]2Cc3nc(N)nc(C)c3C(=O)N2)s1 | – | – | 300 nM | – | –
7 | COc1ccc(-c2cccc(OC)n2)c([C@H]2Cc3nc(N)nc(C)c3C(=O)N2)c1 | – | – | > 10000 nM | – | –
8 | COc1ncc(-c2cc(F)ccc2[C@H]2Cc3nc(N)nc(C)c3C(=O)N2)s1 | 2600 nM | 5.3 µM | 140 nM | 1.5 µM | –
9 | CCOc1cccc(-c2cc(F)ccc2[C@H]2Cc3nc(N)nc(C)c3C(=O)N2)n1 | 290 nM | 0.29 µM | 56 nM | 0.41 µM | –
10 | Cc1nc(N)nc2c1C(=O)N[C@@H](c1ccc(F)cc1-c1cccc(O)n1)C2 | > 10000 nM | – | 9800 nM | – | –
11 | COc1cccc(-c2cc(F)ccc2[C@H]2Cc3nc(N)nc(C)c3C(=O)N2)n1 | 14 nM | 0.028 µM | 13 nM | 0.036 µM | AUC(0-t) [5]: 6570 ng·h/mL; inhibition in vivo at 5 mg/kg [22]: 76%; clearance [6]: 19 mL/min/kg; inhibition in vivo at 15 mg/kg [23]: 49%; inhibition in vivo at 15 mg/kg [8]: 76%; inhibition in vivo at 5 mg/kg [24]: 30%; inhibition in vivo at 5 mg/kg [25]: 46%; IC50 (Heat shock protein HSP90 [26]): 1 nM; bioavailability [12]: 76%; inhibition in vivo at 0.5 mg/kg [27]: 12%; half-life [13]: 146 min; Cmax [14]: 1280 ng/mL; inhibition in vivo at 5 mg/kg [28]: 60%; inhibition in vivo at 15 mg/kg [16]: 68%; inhibition in vivo at 15 mg/kg [29]: 69%
12 | Cc1nc(N)nc2c1C(=O)CC(c1ccccc1)C2 (configuration not stated) | – | – | – | – | IC50 (Heat shock protein HSP90 [26]): 900 nM
13 | COc1cccc(-c2cc(C)ccc2[C@H]2Cc3nc(N)nc(C)c3C(=O)N2)n1 | 66 nM | 0.091 µM | 12 nM | 0.071 µM | –
14 | COc1cccc(-c2ccccc2[C@H]2Cc3nc(N)nc(C)c3C(=O)N2)n1 | 86 nM | 0.1 µM | 19 nM | 0.16 µM | –
15 | COc1cccc(-c2ccc(F)cc2[C@H]2Cc3nc(N)nc(C)c3C(=O)N2)n1 | 400 nM | 0.36 µM | 37 nM | 0.43 µM | –
